Laboratory results from ChEMBL document CHEMBL5223110, “Novel allosteric glutaminase 1 inhibitors with macrocyclic structure activity relationship analysis” (Bioorg Med Chem Lett, 2022).

How the values were obtained:
[1] = target: T1, Glutaminase kidney isoform, mitochondrial (Homo sapiens, UniProt O94925); experiment: Inhibition of GLS1 (unknown origin)
T1 sequence (O94925 whole entry): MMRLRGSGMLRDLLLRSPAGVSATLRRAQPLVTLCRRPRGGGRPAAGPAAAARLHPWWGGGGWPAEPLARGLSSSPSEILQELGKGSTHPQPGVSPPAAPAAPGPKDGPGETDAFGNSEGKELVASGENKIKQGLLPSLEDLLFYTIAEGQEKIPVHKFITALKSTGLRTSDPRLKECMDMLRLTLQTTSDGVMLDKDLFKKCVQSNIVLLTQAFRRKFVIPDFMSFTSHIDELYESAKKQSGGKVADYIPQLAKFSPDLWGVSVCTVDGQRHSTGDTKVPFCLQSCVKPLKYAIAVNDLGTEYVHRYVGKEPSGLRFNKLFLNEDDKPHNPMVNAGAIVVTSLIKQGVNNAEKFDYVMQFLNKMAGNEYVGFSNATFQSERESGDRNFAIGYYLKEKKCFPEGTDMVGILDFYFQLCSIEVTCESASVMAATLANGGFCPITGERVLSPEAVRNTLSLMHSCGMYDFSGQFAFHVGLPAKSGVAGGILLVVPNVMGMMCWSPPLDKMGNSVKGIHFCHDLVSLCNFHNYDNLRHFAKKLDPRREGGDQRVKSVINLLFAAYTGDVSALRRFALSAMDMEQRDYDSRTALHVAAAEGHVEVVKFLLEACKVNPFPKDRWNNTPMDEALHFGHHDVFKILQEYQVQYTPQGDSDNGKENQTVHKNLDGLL

[2] = (§1) Antiproliferative activity against human LR cells incubated for 72 hrs by Celltiter-Glo assay; format: functional, cell-based
How it was run: (§2)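 Cells treated with 0, 0.01, 0.03, 0.1, 0.3 and 1 μM of compound for 72 h. Viability read by CellTiter-Glo luminescence. IC50 taken from the dose–response curves. LR cells are LDK378-resistant. A549 and H460 carry co-occurring KRAS and KEAP1 mutations, and H358 carries a KRAS mutation only.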

LR = experiment: as §1; format: functional, cell-based; how it was run: as §2
A549 = experiment: Antiproliferative activity against human A549 cells incubated for 72 hrs by Celltiter-Glo assay; format: functional, cell-based; conditions: A549, 72 h; how it was run: as §2
NCI-H460 = experiment: Antiproliferative activity against human NCI-H460 cells incubated for 72 hrs by Celltiter-Glo assay; format: functional, cell-based; conditions: NCI-H460, 72 h; how it was run: as §2
NCI-H358 = experiment: Antiproliferative activity against human NCI-H358 cells incubated for 72 hrs by Celltiter-Glo assay; format: functional, cell-based; conditions: NCI-H358, 72 h; how it was run: as §2

Row | SMILES | IC50 [1] | Activity (LR) | further results
1 | O=C1Cc2cccc(c2)OCCOCCOc2cccc(c2)CC(=O)NC2=NN=C(CCCC3=NN=C(N1)S3)S2 | 4000 nM | – | –
2 | O=C1Cc2cccc(c2)OCCOCCOCCOCCOc2cccc(c2)CC(=O)NC2=NN=C(CCCCC3=NN=C(N1)S3)S2 | 4000 nM | – | –
3 | O=C1Cc2cccc(c2)OCCCCCOc2cccc(c2)CC(=O)Nc2nnc(s2)CCCCc2ccc(nn2)N1 | 1000 nM | – | –
4 | O=C1Cc2cccc(c2)OCCOc2cccc(c2)CC(=O)NC2=NN=C(CCCCC3=NN=C(N1)S3)S2 | 980 nM | – | –
5 | O=C1Cc2ccc(cc2)OCCOCCOCCOc2cccc(c2)CC(=O)Nc2nnc(s2)CCCCc2nnc(s2)N1 | 3000 nM | – | –
6 | O=C1Cc2cccc(c2)OCCOCCOc2cccc(c2)CC(=O)NC2=NN=C(CCCCC3=NN=C(N1)S3)S2 | 2000 nM | – | –
7 | O=C(Cc1cccc(OC(F)(F)F)c1)Nc1ccc(CCCCc2nnc(NC(=O)Cc3ccccn3)s2)nn1 | – | Dose-Dependent Effect | IC50 [2]: < 100 nM; IC50 (A549): 26 nM; IC50 (NCI-H460): 36 nM; IC50 (NCI-H358): > 1000 nM
8 | O=C1Cc2cccc(c2)OCCCCCCCOc2cccc(c2)CC(=O)Nc2nnc(s2)CCCCc2ccc(nn2)N1 | 3000 nM | – | –
9 | O=C1Cc2cccc(c2)OCCOCCOc2cccc(c2)CC(=O)NC2=NN=C(CCCCCC3=NN=C(N1)S3)S2 | 10000 nM | – | –
10 | O=C1Cc2cccc(c2)OCCOc2cccc(c2)CC(=O)Nc2ccc(nn2)CCCCc2ccc(nn2)N1 | 180 nM | Dose-Dependent Effect | –
11 | O=C1Cc2cccc(c2)OCCCOCCCOc2cccc(c2)CC(=O)Nc2nnc(s2)CCCCc2ccc(nn2)N1 | 800 nM | – | –
12 | O=C1Cc2cccc(c2)OCCOCCOc2cccc(c2)CC(=O)Nc2ccc(nn2)CCCCc2ccc(nn2)N1 | 430 nM | Dose-Dependent Effect | –
13 | O=C1Cc2cccc(c2)OCCCOCCCOc2cccc(c2)CC(=O)Nc2ccc(nn2)CCCCc2ccc(nn2)N1 | 310 nM | Dose-Dependent Effect | IC50 [2]: < 100 nM; IC50 (A549): 95 nM; IC50 (NCI-H460): 88 nM; IC50 (NCI-H358): > 1000 nM
14 | O=C1Cc2cccc(c2)OCCOCCOc2cccc(c2)CC(=O)Nc2nnc(s2)CCCCc2ccc(nn2)N1 | 400 nM | Dose-Dependent Effect | –
